Measurements from PMC3023924 (Bioorganic & medicinal chemistry, 2010).
Where a name gives a salt, the structure may show the parent alone.

Tests used:
[1] = target: T1, human dopamine transporter (hDAT) (Homo sapiens, UniProt Q01959); experiment: [3H]-WIN-35,428 binding inhibition at hDAT N2A neuroblastoma cells; conditions: from Ki values
[2] = Storage stability of radioligand by HPLC; assay type: physicochemical; conditions: 20 weeks at −20 °C in the dark
Procedure, shortened: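 The radioiodinated test compound was made by Chloramine-T iododestannylation and purified by reversed-phase HPLC (C-18, 8 × 100 mm, 6 μm; 3 mL/min; MeOH 35%/CH₃CN 35%/aqueous 30% with Et₃N 2.1% v/v and HOAc 2.8% v/v; radioactivity plus UV 254 nm detection). It was then trapped on a C-18 cartridge and eluted with MeOH. The storage period spanned more than two ¹²⁵I half-lives.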

6Xhis-hDAT = 6Xhis-hDAT (Homo sapiens, UniProt Q01959); experiment: DAT photoaffinity labeling with [125I]-; assay type: binding; conditions: HEK hDAT cells; 30 nM, UV 254 nm, immunoprecipitation (not shown)
Chain of 6Xhis-hDAT (Q01959 whole entry): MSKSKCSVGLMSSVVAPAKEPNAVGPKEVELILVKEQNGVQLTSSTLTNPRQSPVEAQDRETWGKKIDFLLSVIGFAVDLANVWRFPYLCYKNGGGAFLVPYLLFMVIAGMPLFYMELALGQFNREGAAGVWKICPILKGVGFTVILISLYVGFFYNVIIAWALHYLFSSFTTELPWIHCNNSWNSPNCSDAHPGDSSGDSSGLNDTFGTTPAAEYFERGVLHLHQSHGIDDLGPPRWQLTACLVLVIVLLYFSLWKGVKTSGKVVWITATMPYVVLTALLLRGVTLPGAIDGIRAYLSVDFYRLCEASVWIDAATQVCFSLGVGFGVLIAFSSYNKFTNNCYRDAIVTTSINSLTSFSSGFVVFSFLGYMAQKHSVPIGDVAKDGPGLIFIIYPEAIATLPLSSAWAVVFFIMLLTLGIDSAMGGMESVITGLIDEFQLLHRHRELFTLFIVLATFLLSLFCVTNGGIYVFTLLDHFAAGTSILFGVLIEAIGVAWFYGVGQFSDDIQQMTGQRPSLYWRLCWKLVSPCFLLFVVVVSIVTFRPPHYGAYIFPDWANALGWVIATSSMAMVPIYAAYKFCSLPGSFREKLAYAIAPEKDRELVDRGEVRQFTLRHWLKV

rDAT = conditions: pattern previously seen; cited from earlier work
rat striatal DAT = rat striatal DAT (Rattus norvegicus, UniProt P23977); experiment: DAT photoaffinity labeling with [125I]-; assay type: binding; conditions: 30 nM [125I]-(±)-3a; 10 μM or 100 μM competitor; band density vs. control
Chain of rat striatal DAT (P23977 whole entry): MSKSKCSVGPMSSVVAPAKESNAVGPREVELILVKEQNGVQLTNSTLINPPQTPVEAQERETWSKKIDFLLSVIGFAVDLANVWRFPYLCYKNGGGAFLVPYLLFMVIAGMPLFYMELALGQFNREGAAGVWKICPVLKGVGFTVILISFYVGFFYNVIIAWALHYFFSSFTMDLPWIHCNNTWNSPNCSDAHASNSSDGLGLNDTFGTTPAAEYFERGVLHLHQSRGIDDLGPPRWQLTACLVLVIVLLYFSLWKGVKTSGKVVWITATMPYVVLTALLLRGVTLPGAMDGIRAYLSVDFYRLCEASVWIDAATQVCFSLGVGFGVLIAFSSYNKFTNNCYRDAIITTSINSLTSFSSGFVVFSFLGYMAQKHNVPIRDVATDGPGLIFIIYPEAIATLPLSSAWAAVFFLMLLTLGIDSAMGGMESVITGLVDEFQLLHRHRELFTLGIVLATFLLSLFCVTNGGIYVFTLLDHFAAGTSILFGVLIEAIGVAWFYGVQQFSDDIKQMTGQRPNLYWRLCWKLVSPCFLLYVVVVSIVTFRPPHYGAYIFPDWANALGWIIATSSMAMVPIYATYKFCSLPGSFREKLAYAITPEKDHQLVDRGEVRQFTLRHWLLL

[3] = target: T1, human dopamine transporter (hDAT); experiment: [3H]-dopamine uptake inhibition at hDAT N2A neuroblastoma cells; assay type: cell-based; conditions: Table 1
DAT = conditions: cited from earlier work; for IC50: read-out: DAT IC50 for inhibition of [3H]-WIN-35,428 binding
[4] = system: adult attention-deficit hyperactivity disorder (ADHD); conditions: immediate-release and long-acting preparations; cited from earlier work

T1 sequence (Q01959 whole entry): as the sequence (Q01959 whole entry) above

For `COC(=O)[C@H](c1cccc(I)c1)[C@H]1CCCCN1` (racemic) [(±)-1f, (±)-threo-3-Iodomethylphenidate Hydrochloride], the “improvement in DAT affinity versus methylphenidate” value [1] was ~ 5.5 fold.

In the case of `COC(=O)C(c1ccc([125I])cc1)[C@H]1CCCCN1Cc1ccc(N=[N+]=[N-])cc1` (mixture of isomers) [[^125I]-(±)-3a, [^125I]-(±)-threo-N-(p-Azido-benzyl)-4-iodomethylphenidate], the “radiochemical purity after storage” value [2] is reported as “about 80%” and the “irreversible incorporation into DAT (labeled protein of ~80 kDa)” value (6Xhis-hDAT) is reported as “demonstrating the incorporation of [^125I]-(±)-3a into the DAT”.

In the case of `Fc1ccc(C(OCCN2CCN(CCCc3ccccc3)CC2)c2ccc(F)cc2)cc1` [GBR-12,909], the “comparison of binding and uptake inhibition values” (rDAT) is listed as “essentially the same value for binding and uptake inhibition”.

With `COC(=O)[C@H]1[C@@H](c2ccc(F)cc2)C[C@@H]2CC[C@H]1N2C` [β-CFT, (−)-2-β-carbomethoxy-3-β-(4-fluorophenyl)tropane] the “block of [125I]-(±)-3a incorporation into DAT” value (rat striatal DAT) was 75–90%.

In the case of `COC(=O)[C@H](c1ccc(I)cc1)[C@H]1CCCCN1` (racemic) [(±)-1b, (±)-threo-4-Iodomethylphenidate Hydrochloride], the “improvement in DAT affinity versus methylphenidate” value [1] is given as “approximately two-fold”, the “comparison of binding and uptake inhibition values” [3] is given as “essentially the same value for binding and uptake inhibition” and the “higher DAT affinity versus methylphenidate” value (DAT; previous pharmacological results) is given as ~ 6 fold. The IC50 (DAT) was 14 ± 0.1 nM.

For `CN1[C@@H]2CC[C@H]1C[C@@H](OC(c1ccccc1)c1ccccc1)C2` [benztropine], the “comparison of binding and uptake inhibition values” (rDAT) is given as “essentially the same value for binding and uptake inhibition”.
